Screening data from PubChem.
SR-BI HDL uptake: inhibitors of mouse SR-BI mediated HDL lipid uptake | ldlA[mSR-BI] CHO cells, DiI-HDL uptake fluorescence, 3 h | inhibition, % at 12.5 µM | 320,000 tested, 0.96% active | AID 488896;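 active = mean replicate inhibition of at least 70% and a set share of replicates each scoring 70 or more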;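 note: 0% = median of neutral control wells and 100% = median of positive control wells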
Target sequence (Q61009 whole entry, looked up): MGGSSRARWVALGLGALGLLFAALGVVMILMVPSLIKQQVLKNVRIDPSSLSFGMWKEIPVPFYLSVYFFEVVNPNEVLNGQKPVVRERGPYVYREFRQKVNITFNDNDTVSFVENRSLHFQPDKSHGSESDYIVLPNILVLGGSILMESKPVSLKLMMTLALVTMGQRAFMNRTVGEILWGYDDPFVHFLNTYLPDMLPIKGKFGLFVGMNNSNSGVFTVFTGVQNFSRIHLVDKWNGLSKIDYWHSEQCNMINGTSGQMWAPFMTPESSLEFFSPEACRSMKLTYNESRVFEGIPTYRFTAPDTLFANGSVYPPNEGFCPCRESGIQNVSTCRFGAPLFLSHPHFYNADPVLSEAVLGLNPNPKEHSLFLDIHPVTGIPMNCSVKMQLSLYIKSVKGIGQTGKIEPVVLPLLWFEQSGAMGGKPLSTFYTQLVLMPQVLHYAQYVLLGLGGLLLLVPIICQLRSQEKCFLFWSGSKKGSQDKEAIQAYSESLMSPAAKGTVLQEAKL
SR-BI uptake up: enhances SR-BI lipid uptake from DiI-HDL; CHO ldlA[mSR-BI] cells, DiI-HDL uptake fluorescence, 3 h; 100 = double the neutral-control signal; activation, % at 12.5 µM; 320,000 tested, 0.096% active; AID 504775;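 active = mean replicate activation of at least 60% and every replicate at or above 60%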;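 note: 0% = median plate neutral-control signal and 100% = twice that signal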
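System: CHO ldlA[mSR-BI] cells / Medium: HEPES-buffered (25 mM, pH 7.4) F12 plus 0.5% BSA / Probe or stimulus: labelled HDL, 10 µg/mL / Doses: single compound concentration, delivered by pin transfer / Schedule: 3 h, 37 °C / Measured by: DiI fluorescence, bottom read / Measure: cell-associated DiI fluorescence as measure of HDL uptake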
ABCB6 inh MLPCN: blocks the human ABCB6 transporter | Q9NP58 | K562-ABCB6 porphyrin accumulation, flow cytometry, 1 h; active compounds read low | fluorescence ratio to DMSO, % at 10 µM | 360,000 tested, 0.19% active | AID 602162;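 active = fluorescence ratio to DMSO below 75%, the collection mean minus 3 SD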;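 note: signal is porphyrin accumulated inside mitochondria; 100% equals median channel fluorescence of DMSO control wells; lower ratio means ABCB6 inhibition with less porphyrin fluorescence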
GAA850 FXN act: increases GAA850 frataxin promoter reporter activity; HEK293 lucGAA850 FXN promoter luciferase reporter, 24 h; percent of 10 µM SAHA response; activation, % at 6 µM; 360,000 tested, 0.56% active; AID 540364;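 active = activation above the average of all compounds screened plus 3 SD, cutoff fixed separately per campaign, cut at about 7.5% in these data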;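 note: 0% = DMSO wells and 100% = 10 µM SAHA wells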
HIF activator: HIF pathway transcriptional activation; U2OS HRE-luciferase reporter, luminescence; normalized: DMSO 0%, desferrioxamine 100%; activation, % at 7.5 µM (by protocol); 300,000 tested, 0.32% active; AID 1910;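 active = mean activation of at least 10% of the iron chelator positive control signal, with at least half of replicates also reaching 10%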
AHR act: activators of human aryl hydrocarbon receptor; P35869; AHR-responsive luciferase reporter cells, luminescence; activation, % at 5 µM; 320,000 tested, 2.5% active; AID 2796; in the data active = activation above about 47%;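 note: 0% = vehicle wells and 100% = reference agonist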
GAA30 FXN cntr: activates GAA30 frataxin promoter, counter-screen for GAA850 activators. AID 588350. shares compounds with GAA850 FXN act. 1,900 tested, 66% active. HEK293 lucGAA30 FXN promoter luciferase, 24 h; DMSO = 0%, 5 µM ipriflavone = 100%. activation, % at 6 µM;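 active = mean activation above the mean of solvent-only control wells plus 3 SD, cut at about 22% in these data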;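 note: counterscreen of GAA850 promoter hits where activity marks nonselective or luminescence artifacts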
FXN GAA850 conf: confirmation of GAA850 frataxin (FXN) promoter activators | shares compounds with GAA850 FXN act | HEK293 lucGAA850 FXN promoter luciferase reporter, 24 h; 100% = activation by SAHA | activation, % at 6 µM | 1,900 tested, 86% active | AID 588351;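 active = mean activation above a set limit taken from the primary screen, cut at about 8% in these data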;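 note: 0% = DMSO wells and 100% = 10 µM SAHA wells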
The depositor's hits bear a star; · = no result shown. Most compounds without a hit are left out; they make up all but 3.9% or so of the library.

SMILES	SR-BI HDL uptake	SR-BI uptake up	ABCB6 inh MLPCN	GAA850 FXN act	HIF activator	AHR act	GAA30 FXN cntr	FXN GAA850 conf
COc1ccc(/C=N/NC(=O)c2cc(C34CC5CC(CC(C5)C3)C4)[nH]n2)cc1OC	24	-24	106	2	0	8	·	·
COC(=O)[C@]1(C)N[C@H](CN(C)C(=O)Nc2ccc(OC)cc2)[C@@H]2C(=O)N(Cc3ccccc3)C(=O)[C@@H]21	-26	26	100	8.3*	·	-1	19	17*
CCC1CCCCN1C(=O)CSC1=NN2CCCC(=O)N=C2S1 (centres undefined)	·	·	98	3	0	0	·	·
C/C(=N/NC(=O)c1ccc(O)cc1)c1cccc([N+](=O)[O-])c1	-15	15	93	1	0	2	·	·
c1ccc2nc3c(nc2c1)c1ccccc1n3CCN1CCOCC1	-1	1	91	12*	3	8	52*	24*
CCOC(=O)c1ccccc1NC(=O)c1ccccc1N(C)S(C)(=O)=O	-22	22	100	0	0	1	·	·
Brc1ccc2c(c1)-c1ccccc1C1=NCCN12	·	·	92	24*	·	·	11	130*
COc1cc2c(cc1NC(=O)C1CCCO1)oc1ccccc12 (centres undefined)	76*	-76	98	8.6*	0	15	109*	31*
N#Cc1ccc(Nc2nc(NCc3ccccc3)nc3ccsc23)cc1	·	·	97	9.5*	·	·	33*	13*
O=C(O)COc1ccc(/C=N/NC(=O)c2cn(-c3ccccc3)nc2-c2ccccc2)cc1	-8	8	92	-1	0	3	·	·
CCOc1ccc(NC(=S)NC(=O)c2c(Cl)c(C)nn2C)c([N+](=O)[O-])c1	-22	22	101	-3	2	1	·	·
CNC(=O)c1ccc(NC(=O)CN2c3cccc4cccc(c34)S2(=O)=O)cc1	-2	2	98	2	0	-2	·	·
C=CCOC(=O)C1=C(C)NC(C)=C(C(=O)OCC=C)C1c1cn(-c2ccccc2)nc1-c1ccco1	-9	9	99	13*	0	25	11	5
CC[C@@]1(C(=O)OC)N[C@H](CN(C)C(=O)Nc2ccc(F)cc2)[C@@H]2C(=O)N(Cc3ccccc3)C(=O)[C@@H]21	-1	1	100	9.6*	·	-1	38*	18*
CC1CN(c2nnnn2-c2ccccc2)CC(C)O1 (centres undefined)	-19	19	93	1	0	1	·	·
CCOc1cc(C=C(C#N)C#N)ccc1Oc1ccc([N+](=O)[O-])cn1	12	-12	96	-3	0	5	·	·
O=C(NNC(=O)C12CC3CC(CC(C3)C1)C2)c1ccccn1	-25	25	100	10*	0	1	-130	-37
O=C(NCCC1=CCCCC1)c1coc(=O)c(Br)c1	-12	12	102	17*	2	1	-3	26*
COc1ccc(NC(=O)Cn2ncc(Cl)c(Cl)c2=O)cc1S(=O)(=O)N1CCOCC1	23	-23	100	7.8*	-2	1	-27	16*
O=C(NC1CCCC1)C(c1ccsc1)N(Cc1ccccc1)C(=O)Cc1cccs1 (centres undefined)	30	-30	93	14*	·	-2	14	19*
CCOc1ccc2nc(C)cc(Nc3cccc([N+](=O)[O-])c3)c2c1	58	-58	95	7.7*	-3	39	26*	20*
O=C(Nc1nc2ccccc2[nH]1)c1ccccc1O	11	-11	316	0	6	26	·	·
CCCNC(=O)c1ccccc1NC(=O)c1ccccc1N(C)S(=O)(=O)c1ccc(C)cc1	-10	10	111	8.1*	0	·	2	11*
CCOc1ccc(C(=O)NC(=S)Nc2ccccn2)cc1[N+](=O)[O-]	-12	12	97	5	1	0	·	·
CCC(=O)Nc1nc(C)c(-c2csc(Nc3cccc(C(=O)O)c3)n2)s1	-6	6	110	0	-2	21	·	·
SMILES	SR-BI HDL uptake	SR-BI uptake up	ABCB6 inh MLPCN	GAA850 FXN act	HIF activator	AHR act	GAA30 FXN cntr	FXN GAA850 conf
COc1ccccc1-c1nc(-c2ccc(C)nc2OC)no1	35	-35	95	8.8*	5	-4	121*	40*
CC(C)(C)c1nnc(NC(=O)c2ccc3c(c2)OCO3)s1	-18	18	99	5	2	39	·	·
O=C(Cn1ncc(Cl)c(Cl)c1=O)c1ccc2c(c1)OCCO2	-4	4	85	8.6*	·	3	8	18*
Cc1ccc2c(c1)=C(c1sc(N(C)c3ccc(O)cc3)nc1O)C(=O)N=2	13	-13	93	-1	0	4	·	·
CCOc1ccccc1Nc1nc(-c2sc(C)nc2C)cs1	66	-66	95	3	3	33	·	·
O=C(N/N=C/c1ccccn1)c1ccc(Br)cc1	-6	6	101	23*	16*	13	-105	-31
CC(C)OP(=O)(c1ccc(N(C)C)cc1)C(Nc1ccccc1)c1ccccc1 (centres undefined)	-42	42	94	8.0*	0	4	12	13*
CCOc1ccc(NC(=O)c2cc(S(=O)(=O)N3CCCCC3)c[nH]2)cc1	8	-10	96	12*	0	48*	4	3
COc1ccc2[nH]c3c(=O)n(N)c(C)nc3c2c1	-3	3	134	2	0	41	·	·
Cc1ccc(CNC(=O)C2CCCN(S(=O)(=O)c3cccnc3)C2)cc1 (centres undefined)	-9	9	109	-2	0	1	·	·
Nc1[nH]n2c(=O)cc(-c3ccccc3)nc2c1N=Nc1ccc(S(N)(=O)=O)cc1	2	-2	95	-3	0	0	·	·
O=C(Cc1ccccc1)N/N=C/c1ccc2c(c1)OCO2	7	-7	96	9.5*	2	22	84*	30*
COc1cc2c(c(Br)c1N)-c1cc(Br)c(N)cc1C2=O	·	·	93	11*	·	·	91*	46*
O=C(NCCc1ccc(O)c(O)c1)C1COc2ccccc2O1 (centres undefined)	1	-1	96	8.8*	0	5	22	18*
COc1ccc2c(c1)CC/C(=C/c1ccccn1)C2=O	21	-21	93	7	3	-4	·	·
COc1cc(OC)c(OC)cc1CCC(C)NCCC(c1ccccc1)c1ccccc1 (centres undefined)	10	-10	94	13*	-5	2	-20	9.4*
O=C(O)CCC(=O)N1CCN(S(=O)(=O)c2ccc3ccccc3c2)CC1	-9	9	99	0	-8	0	·	·
